Measured values taken from ChEMBL document CHEMBL4219224, “Structure based drug design and in vitro metabolism study: Discovery of N-(4-methylthiophenyl)-N,2-dimethyl-cyclopenta[d]pyrimidine as a potent microtubule targeting agent” (Bioorg Med Chem, 2018).
pEC50, pIC50: −log10 of the molar value.

Experiments:
[1] = Induction of microtubule depolymerization in rat A10 cells by indirect immunofluorescence method; type: cell-based
Procedure, shortened: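 A-10 cells, which arrest in interphase, used to score loss of interphase microtubules. EC50 values calculated per an earlier method, minimum of three independent experiments.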

[2] = Inhibition of bovine brain tubulin polymerization assessed as reduction in tubulin assembly pretreated for 15 mins followed by GTP addition by spectrophotometric method; set-up: species or system Bos taurus
Procedure, shortened: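 Placed on ice, then 0.4 mM GTP (final) added. Turbidity read at 350 nm after a jump from 0 °C to 30 °C.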

[3] = tested on: SK-OV-3; experiment: Antiproliferative activity against human SKOV3 cells by SRB assay; type: functional, cell-based
[4] = Antiproliferative activity against human SKOV3-MDR1-M6/6 cells by SRB assay; type: functional
[5] = Resistance index, ratio of IC50 for human SKOV3-MDR1-M6/6 cells to IC50 for human SKOV3 cells; type: functional
Procedure, shortened: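 Antiproliferative IC50 by SRB assay (cellular protein) in each isogenic pair: SK-OV-3 parental versus Pgp-expressing, and parental HeLa versus wild-type βIII-tubulin-expressing HeLa. Rr is the IC50 ratio of the modified line to the parental line. At least three independent experiments, each in triplicate, mean ± SD.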

[6] = tested on: HeLa; experiment: Antiproliferative activity against human HeLa cells by SRB assay; type: functional, cell-based
[7] = tested on: EKVX; experiment: Growth inhibition of human EKVX cells incubated for 48 hrs by sulforhodamine B assay; type: functional
[8] = tested on: HOP-62; experiment: Growth inhibition of human HOP62 cells incubated for 48 hrs by sulforhodamine B assay; type: functional; details: HOP-62, 48 h
[9] = tested on: HOP-92; experiment: Growth inhibition of human HOP92 cells incubated for 48 hrs by sulforhodamine B assay; type: functional; details: HOP-92, 48 h
[10] = tested on: NCI-H226; experiment: Growth inhibition of human NCI-H226 cells incubated for 48 hrs by sulforhodamine B assay; type: functional; details: NCI-H226, 48 h
[11] = tested on: NCI-H23; experiment: Growth inhibition of human NCI-H23 cells incubated for 48 hrs by sulforhodamine B assay; type: functional; details: NCI-H23, 48 h
[12] = tested on: NCI-H460; experiment: Growth inhibition of human NCI-H460 cells incubated for 48 hrs by sulforhodamine B assay; type: functional; details: NCI-H460, 48 h
[13] = tested on: SF-268; experiment: Growth inhibition of human SF268 cells incubated for 48 hrs by sulforhodamine B assay; type: functional; details: SF-268, 48 h
[14] = tested on: SF-539; experiment: Growth inhibition of human SF539 cells incubated for 48 hrs by sulforhodamine B assay; type: functional; details: SF-539, 48 h
[15] = tested on: SNB-19; experiment: Growth inhibition of human SNB19 cells incubated for 48 hrs by sulforhodamine B assay; type: functional; details: SNB-19, 48 h
[16] = tested on: U-251; experiment: Growth inhibition of human U251 cells incubated for 48 hrs by sulforhodamine B assay; type: functional; details: U-251, 48 h
[17] = tested on: A498; experiment: Growth inhibition of human A498 cells incubated for 48 hrs by sulforhodamine B assay; type: functional; details: A498, 48 h
[18] = tested on: ACHN; experiment: Growth inhibition of human ACHN cells incubated for 48 hrs by sulforhodamine B assay; type: functional
[19] = tested on: RXF 393; experiment: Growth inhibition of human RXF393 cells incubated for 48 hrs by sulforhodamine B assay; type: functional; details: RXF 393, 48 h
[20] = tested on: SN12C; experiment: Growth inhibition of human SN12C cells incubated for 48 hrs by sulforhodamine B assay; type: functional
[21] = tested on: COLO 205; experiment: Growth inhibition of human COLO205 cells incubated for 48 hrs by sulforhodamine B assay; type: functional; details: COLO 205, 48 h
[22] = tested on: HCC 2998; experiment: Growth inhibition of human HCC2998 cells incubated for 48 hrs by sulforhodamine B assay; type: functional; details: HCC 2998, 48 h
[23] = tested on: HCT-15; experiment: Growth inhibition of human HCT15 cells incubated for 48 hrs by sulforhodamine B assay; type: functional; details: HCT-15, 48 h
[24] = tested on: KM12; experiment: Growth inhibition of human KM12 cells incubated for 48 hrs by sulforhodamine B assay; type: functional; details: KM12, 48 h
[25] = tested on: OVCAR-3; experiment: Growth inhibition of human OVCAR3 cells incubated for 48 hrs by sulforhodamine B assay; type: functional; details: OVCAR-3, 48 h
[26] = tested on: OVCAR-5; experiment: Growth inhibition of human OVCAR5 cells incubated for 48 hrs by sulforhodamine B assay; type: functional; details: OVCAR-5, 48 h
[27] = tested on: SK-OV-3; experiment: Growth inhibition of human SKOV3 cells incubated for 48 hrs by sulforhodamine B assay; type: functional; details: SK-OV-3, 48 h
[28] = tested on: LOX IMVI; experiment: Growth inhibition of human LOXIMVI cells incubated for 48 hrs by sulforhodamine B assay; type: functional
[29] = tested on: M14; experiment: Growth inhibition of human M14 cells incubated for 48 hrs by sulforhodamine B assay; type: functional; details: M14, 48 h
[30] = tested on: MDA-MB-435; experiment: Growth inhibition of human MDA-MB-435 cells incubated for 48 hrs by sulforhodamine B assay; type: functional; details: MDA-MB-435, 48 h
[31] = tested on: SK-MEL-5; experiment: Growth inhibition of human SK-MEL-5 cells incubated for 48 hrs by sulforhodamine B assay; type: functional; details: SK-MEL-5, 48 h
[32] = tested on: UACC-62; experiment: Growth inhibition of human UACC62 cells incubated for 48 hrs by sulforhodamine B assay; type: functional; details: UACC-62, 48 h
[33] = tested on: DU-145; experiment: Growth inhibition of human DU145 cells incubated for 48 hrs by sulforhodamine B assay; type: functional; details: DU-145, 48 h
[34] = tested on: MCF7; experiment: Growth inhibition of human MCF7 cells incubated for 48 hrs by sulforhodamine B assay; type: functional; details: MCF7, 48 h
[35] = tested on: MDA-MB-231; experiment: Growth inhibition of human MDA-MB-231 cells incubated for 48 hrs by sulforhodamine B assay; type: functional; details: MDA-MB-231, 48 h
[36] = tested on: CCRF-CEM; experiment: Growth inhibition of human CCRF-CEM cells incubated for 48 hrs by sulforhodamine B assay; type: functional
[37] = tested on: HL-60(TB); experiment: Growth inhibition of human HL-60(TB) cells incubated for 48 hrs by sulforhodamine B assay; type: functional; details: HL-60, 48 h
[38] = tested on: K562; experiment: Growth inhibition of human K562 cells incubated for 48 hrs by sulforhodamine B assay; type: functional; details: K562, 48 h
[39] = tested on: MOLT-4; experiment: Growth inhibition of human MOLT4 cells incubated for 48 hrs by sulforhodamine B assay; type: functional; details: MOLT-4, 48 h
[40] = tested on: RPMI-8226; experiment: Growth inhibition of human RPMI8226 cells incubated for 48 hrs by sulforhodamine B assay; type: functional; details: RPMI-8226, 48 h
[41] = Stability in human liver microsome assessed as parent compound remaining at 20 uM after 60 mins in presence of NADPH by LC-MS/MS analysis; type: ADME; details: liver microsomes, read-out: Stability
Procedure, shortened: (§1)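 Human liver microsomes (both genders; 1.0 mg/mL) in 100 mM PBS pH 7.4 with 3 mM MgCl2 and 10 mM NADPH, preincubated at 37 °C. Reaction started with compound at 20 μM final (from DMSO stock); propranolol 5 μM as control. Aliquots at 0 and 60 min quenched in ice-cold ACN. Analysed by LC/MS/MS on a C18 column, 5–75% B gradient over 30 min, ESI.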

[42] = Retention time of the compound in human liver microsomes at 20 uM by LC-MS/MS analysis; type: ADME, microsome; procedure, shortened: as §1

For `CSc1ccc(N(C)c2nc(C)nc3c2CCC3)cc1`, the pEC50 [1] was 7.89, the pIC50 [2] was 5.89 and the pIC50 [3] was 8.14. The pIC50 [4] was 8.03, the “Ratio IC50” value [5] was 1.3 and the pIC50 [6] was 8.15. The GI50 [7] was under 0.01 µM, the GI50 [8] was under 0.01 µM and the GI50 [9] was under 0.01 µM. The GI50 [10] was under 0.01 µM, the GI50 [11] was under 0.01 µM and the GI50 [12] was under 0.01 µM. For the same compound, the GI50 [13] was under 0.01 µM, the GI50 [14] was under 0.01 µM and the GI50 [15] was under 0.01 µM. The GI50 [16] was under 0.01 µM, the GI50 [17] was under 0.01 µM and the GI50 [18] was under 0.01 µM. The GI50 [19] was under 0.01 µM, the GI50 [20] was under 0.01 µM and the GI50 [21] was under 0.01 µM. For the same compound, the GI50 [22] was under 0.01 µM, the GI50 [23] was under 0.01 µM and the GI50 [24] was under 0.01 µM. It also gave a GI50 [25] of under 0.01 µM, a GI50 [26] of over 10 µM and a GI50 [27] of under 0.01 µM. For the same compound, the GI50 [28] was under 0.01 µM, the GI50 [29] was under 0.01 µM and the GI50 [30] was under 0.01 µM. The GI50 [31] was under 0.01 µM, the GI50 [32] was under 0.01 µM and the GI50 [33] was under 0.01 µM. It also gave a GI50 [34] of under 0.01 µM, a GI50 [35] of under 0.01 µM and a GI50 [36] of under 0.01 µM. The GI50 [37] was under 0.01 µM, the GI50 [38] was under 0.01 µM and the GI50 [39] was under 0.01 µM. The GI50 [40] was under 0.01 µM, the remaining at 1 h, 20 µM [41] was 46.4% and the Retention_time [42] was 17.4 min.
